Screening data from PubChem.
PRMT1 FP inh – PRMT1 (human) inhibition, primary screen. recombinant PRMT1, activity-based probe fluorescence polarization. Q99873. AID 652257. inhibition, % at 2.79 µM. actives 1.3% (n = 370,000);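 active means inhibition above about 21% made by adding two undisclosed values, limit read from the data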
TCR CD3 inh – human TCR-CD3 binding inhibition; TAMRA-labeled TCR probe fluorescence, biochemical; inhibition, % at 9.4 µM; actives 0.37% (n = 360,000); in the data active means inhibition above about 19%;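 further: recombinant mutant TCR 2C K166C tagged with TAMRA read by polarization; 0% = receptor in buffer alone and 100% = receptor with positive control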
rCAG RNA binder – r(CAG) repeat RNA binding. inhibition, % at 3 µM. actives 1.3% (n = 370,000). TO-PRO-1 dye displacement fluorescence. AID 651821;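 active means inhibition above the plate cutoff, the mean of all test compounds on that plate plus 3 SD, cut at about 35% in these data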;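 further: 0% = DMSO alone and 100% = 100 µM mitoxantrone as full dye displacement; higher means more dye released from RNA so lower well fluorescence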
SIAE primary – inhibitors of human sialic acid acetylesterase SIAE; Q9HAT2; SIAE FP-Rh probe binding, fluorescence polarization; inhibition, % at 9.66 µM; actives 0.69% (n = 370,000);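 active means inhibition above a cutoff: mean of compounds within the control limits plus 3 SD of those, cut at about 17% in these data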;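 further: 0% = plate median of compound wells and 100% = probe without SIAE protein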
HTRA1 inh – inhibitors of human serine peptidase HTRA1 | inhibition, % at 5.96 µM | recombinant HTRA1, FP-rhodamine activity-based probe, fluorescence polarization | actives 0.5% (n = 340,000) | Q92743; in the data active means inhibition above about 36%;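 further: 0% = enzyme with DMSO and 100% = wells lacking enzyme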
Target sequence (Q92743 whole entry, looked up): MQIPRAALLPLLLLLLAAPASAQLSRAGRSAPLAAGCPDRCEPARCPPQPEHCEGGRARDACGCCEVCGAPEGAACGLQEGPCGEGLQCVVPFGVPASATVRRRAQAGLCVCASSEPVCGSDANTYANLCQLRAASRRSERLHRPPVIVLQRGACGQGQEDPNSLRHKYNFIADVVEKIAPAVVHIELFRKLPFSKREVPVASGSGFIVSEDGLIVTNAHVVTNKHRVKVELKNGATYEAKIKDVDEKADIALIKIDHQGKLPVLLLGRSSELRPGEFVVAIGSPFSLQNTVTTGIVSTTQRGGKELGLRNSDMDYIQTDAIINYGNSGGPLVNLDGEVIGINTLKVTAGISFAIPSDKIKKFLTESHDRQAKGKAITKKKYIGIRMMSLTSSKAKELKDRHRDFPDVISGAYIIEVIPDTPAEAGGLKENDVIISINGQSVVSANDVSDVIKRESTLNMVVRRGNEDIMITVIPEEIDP
ABHD4 inh – inhibits mouse alpha/beta hydrolase domain 4; Q8VD66; purified mABHD4, FP-Rh probe fluorescence polarization; inhibition, % at 8.92 µM; actives 0.54% (n = 370,000); AID 720543;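 active means inhibition exceeding the mean over every tested compound plus 3 SD, cut at about 30% in these data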;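 further: 0% = plate median of compound wells and 100% = S159A mutant with DMSO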
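system = mouse ABHD4 enzyme, wild type | medium = HEPES pH 7.0, NaCl, Pluronic buffer | also added = FP-Rh probe | incubation = Enzyme–compound pre-incubation 45 min, then probe 60 min, both 25 °C | technique = fluorescence polarization, excitation 525 nm, emission 598 nm, BODIPY TMR filters | controls = S159A mutant high control, sample median low control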
SIAE confirm – confirmation of human SIAE inhibitors; inhibition, % at 9.66 µM; SIAE FP-Rh activity-based probe, fluorescence polarization; actives 13% (n = 2,300); shares compounds with SIAE primary;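 active means mean inhibition of the replicates above the hit cutoff set in the primary screen, cut at about 17% in these data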;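 further: 0% = SIAE with DMSO and probe and 100% = probe without SIAE; inhibitors lower polarization as more probe stays unbound to SIAE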
* marks the source's active call; other numbers are inactive results; x = no result shown; ! = not active in a repeat. The list is not random: actives were taken first. Their share in the collection is about 3.5%.

SMILES	PRMT1 FP inh	TCR CD3 inh	rCAG RNA binder	SIAE primary	HTRA1 inh	ABHD4 inh	SIAE confirm
CC(=O)Nc1cc(-c2ccccc2)cn2c(-c3ccc(F)c(Cl)c3)cnc12	-0.7	4.4	8.8	4.6	x	-3.2	x
Cc1cccc(NC(=O)CC2SC(=O)N(c3ccccc3)C2=O)c1 (stereo not drawn)	9.1	-11.2	28.6	9.8	-8.3	-2.5	x
Oc1ccc(/C=N/Nc2ncnc3nc[nH]c23)cc1	-1.4	3.4	0.5	18.2*	3.8	1.9	-2.4
COC(=O)c1ccc(-c2ccc3c(c2)[C@]2(CCC[C@@H](O)[C@@H]2NC(=O)CCc2ccccc2)C(=O)N3Cc2ccccc2)cc1	5.7	x	12.8	-4.4	x	-10.4	x
Cc1cccc(C)c1NC(=O)[C@H]1CC(=O)O[C@@H]1c1ccccc1	-0.4	x	1.9	-1.9	x	-1.8	x
CCN(CC)C(=O)N1c2ccccc2Sc2ccccc21	-2.6	2.2	-7.3	18.4*	-1.9	6.8	10.6
CCc1cc(/C(Cc2ccc3ccccc3n2)=N\O)c(O)cc1O	0.4	5.7	5.2	61.2*	24.6	2.0	39.9*
COc1ccc(-c2[nH]c(-c3cccc(OC)c3)nc2SCC(=O)NC2CCCC2)cc1	2.2	0.0	4.3	23.7*	-9.6	21.8	2.3
Nc1c(C(=O)Nc2ccccc2F)sc2nc(-c3cccnc3)ccc12	13.8	2.4	31.7	0.1	-6.1	3.2	x
CCCc1cc(=O)oc2c(CN3CCCC3)c(O)c(Cl)cc12	-1.9	9.0	1.6	19.9*	5.1	6.7	4.1
O=c1/c(=C\c2cccn2-c2ccccc2)sc2nc3ccccc3n12	0.8	-2.2	1.4	-0.6	-2.9	3.9	x
CC(C)CNc1cccc2c1S(=O)(=O)N(Cc1cn(Cc3cccc(C(F)(F)F)c3)nn1)Cc1ccccc1O2	1.6	x	7.8	2.9	x	-1.3	x
C=CCN1C(C(=O)OC)CN(Cc2cn(Cc3ccc(Cl)cc3)nn2)CCS1(=O)=O (stereo not drawn)	0.4	x	5.2	5.7	x	-6.6	x
CCOC(=O)N1[C@@H]2C=C(C)[C@@H]2[C@@H]2[C@@H](C)C(=O)N21	-1.1	2.9	4.9	78.2*	4.7	-0.1	85.6*
Cc1cc[n+](-c2[nH]c(=O)sc2/C=N/N=C(\[O-])CCn2c3ccccc3c3ccccc32)cc1	4.7	-5.3	21.0	24.3*	x	14.4	10.9
Cc1cc(C)c2[nH]c(C(=O)Nc3ccc4c(c3)OCO4)cc2c1	-2.1	0.7	26.5	17.7*	8.6	12.1	-0.3
O=[N+]([O-])c1ccc(NC2CCCC2)cc1	-0.5	3.4	3.0	19.0*	-9.3	3.5	0.8
COc1ccc(Br)cc1CNC(=O)Nc1cccs1	0.1	2.3	4.2	18.8*	-9.3	-0.7	3.3
COc1ccc(Nc2nnc(-c3ccc(C(N)=O)cc3)c3ccccc23)cc1	-2.2	10.7	1.6	4.0	-1.4	-23.2	x
Cc1ccccc1CNC(=O)C1CCC(CNS(=O)(=O)c2cccc3cccnc23)CC1 (stereo not drawn)	1.3	x	2.3	0.0	x	-3.0	x
CCCCNc1c(-c2ccc(OC)c(SC3CCCCC3)c2)nc2cnccn12	x	x	x	x	-2.5	x	x
CCN=C1SC(CC(=O)Nc2ccc(N3CCOCC3)cc2)C(=O)N1CC (stereo not drawn)	-5.5	-7.2	0.6	18.9*	0.1	1.0	-0.2
Cc1cccc(/C=C/C(=O)c2ccc(NC3=NCCCS3)cc2)c1	4.6	-3.4	-1.9	53.1*	-37.6	-5.3	1.7
Cc1cc(C)cc(N2C(=O)C3C4C=CC(C4)C3C2=O)c1 (stereo not drawn)	-1.4	1.8	-0.1	18.6*	-1.9	2.4	-1.4
COc1cc(/C=N/NC(=O)c2cc(-c3ccccc3)sc2N)cc(OC)c1OC	-0.4	4.0	21.5	30.6*	x	5.2	-45.1
SMILES	PRMT1 FP inh	TCR CD3 inh	rCAG RNA binder	SIAE primary	HTRA1 inh	ABHD4 inh	SIAE confirm
Cc1nnc(SCC(=O)Nc2sc3c(c2C(N)=O)CCCC3)[nH]c1=O	4.8	-10.8	14.9	-0.4	4.6	13.7	x
CCOc1cc(C2C3=C(CC(C)(C)CC3=O)OC3=C2C(=O)CC(C)(C)C3)cc([N+](=O)[O-])c1O	2.0	-9.1	1.4	0.9	0.6	-0.6	x
O=C(N/N=C/c1c[nH]c2ccccc12)c1cccc([N+](=O)[O-])c1	-2.7	-1.4	0.9	14.4	4.7	11.2	x
CCCCNC(=O)CCC(=O)Nc1ccc2nc(N3CCOCC3)cc(C)c2c1	-1.0	-3.2	-7.5	24.1*	-4.7	-1.0	-0.8
CNc1oc(Cc2cccc3ccccc23)nc1C#N	-4.8	-0.5	0.5	17.7*	0.7	-1.8	1.6
Cc1ccc(NC(=O)CSc2nnc(-c3cccnc3)n2Cc2ccco2)cc1C	10.2	x	5.1	0.5	x	2.2	x
S=C(Nc1ccc(Cl)cc1)N1CCN(Cc2ccccc2)CC1	1.2	-5.8	-3.8	18.1*	-8.8	-1.7	6.2
COc1cc2cc(C(=O)N/N=C/c3ccccc3Cl)[nH]c2cc1OC	-3.3	2.4	1.8	26.7*	10.0	15.7	4.7
Cc1ccccc1OCC(=O)NN1C(=O)C2C3C=CC(O3)C2C1=O (stereo not drawn)	15.2	4.7	1.5	-1.1	1.8	-1.3	x
Cc1ccc(CNC(=O)OC(C)(C)C)c(/C=C/S(=O)(=O)NC2CCCC2)c1	3.4	x	0.5	-6.8	x	-15.6	x
CC(C(=O)OCC(=O)c1ccc([N+](=O)[O-])cc1)N1C(=O)C2C3CCC(C3)C2C1=O (stereo not drawn)	10.6	1.7	-2.3	-1.0	-1.2	3.2	x
NC(=S)Nc1ccc(F)cc1F	-2.9	3.5	-2.4	22.1*	1.9	3.0	2.1
O=C(N=Nc1c(O)[nH]c2c(Cl)cc(Cl)cc12)c1ccccc1O	2.6	8.0	6.1	29.1*	x	19.8	-2.6
O=C(/C=C/c1ccc(Br)cc1)c1ccc(NC2=NCCCS2)cc1	5.0	2.4	1.4	39.8*	-42.2	-7.6	7.7
O=C(NCC(c1ccco1)N1CCc2ccccc21)c1ccccc1 (stereo not drawn)	1.6	-4.5	0.2	23.3*	4.5	1.6	2.7
COc1cc(NC(=O)Nc2nc(C(N)C3CCCCC3)cs2)cc(OC)c1OC (stereo not drawn)	3.1	-11.2	30.6	20.6*	x	12.4	9.6
Cc1[nH]n(-c2ccccc2)c(=O)c1/C=N/NC(=O)c1cccc([N+](=O)[O-])c1	-1.2	-5.5	2.6	20.0*	5.1	10.1	-0.6
COC(=O)c1cc(NC(=O)NC2CCCCN(Cc3cccc(Cl)c3)C2=O)cc(C(=O)OC)c1 (stereo not drawn)	-0.8	x	7.9	2.4	x	1.6	x
Cc1cc(/C=C2\SC(=O)NC2=O)c(C)n1-c1ccc(N2CCOCC2)cc1	1.7	5.3	12.8	0.0	1.8	3.8	x
CCOc1cc(/C=N/NC(=O)c2cccc([N+](=O)[O-])c2)ccc1OS(=O)(=O)c1ccccc1	1.9	17.8	14.1	21.9*	-5.8	14.7	-7.7
Nc1nnc(-c2ccco2)s1	10.3	2.6	-0.8	6.4	3.5	6.6	x
